Laboratory results reported in article PMC2939291 (Experimental parasitology, 2010).
In brackets after ≈: the same amount, converted by molar mass. Read-outs that look alike come from different tables or passages of the source.

Experiments:
[1] = tested on: egfp transfected Leishmania amazonensis amastigotes in PBMC derived macrophages; assay: microbe, parasite or virus in culture; assay type: cell-based
[2] = tested on: THP-1 cells; assay: Trypan blue dye exclusion cytotoxicity test, THP-1 cells; assay type: cell-based, human
Outline: (§1)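 Macrophages prepared before testing: THP-1 cells were grown in RPMI 1640 with 10% heat-inactivated FBS at 37°C and 5% CO2, then stimulated with 20 nM PMA. PBMC-derived cells were stimulated with autologous platelet-poor serum. After test compound exposure, clear (viable) and blue cells were counted on a hemocytometer to give percent viability. CC50 came from a variable-slope sigmoidal fit normalised to untreated cells. Assays were run in duplicate.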

[3] = tested on: human PBMC derived macrophages; assay: Trypan blue dye exclusion cytotoxicity test, human PBMC derived macrophages; assay type: cell-based
Outline: as §1

[4] = tested on: GFP-transfected Leishmania (Viannia) panamensis amastigotes in U937 cell line; conditions: L. (V.) panamensis in U937 cells, GFP flow cytometry; ref Varela et al., 2009; cited from earlier work
[5] = tested on: egfp transfected Leishmania amazonensis amastigotes in THP-1 cells; assay: microbe, parasite or virus in culture; assay type: cell-based
[6] = tested on: Leishmania amazonensis infected cells; assay: Infection measured by standard Giemsa staining of cells; assay type: cell-based
[7] = standard doses (0.3 mg/kg days 1 and 2, increasing to 0.5 mg/kg) during clinical therapy; ref Atkinson, Jr. and Bennett, 1978; cited from earlier work
[8] = tested on: human PBMC derived macrophages; assay type: cell-based

O.O.O.O.O.O.O.O.O.O=C([O-])[C@@H]1[O][Sb](=[O])([O][Sb]2(=[O])[O][C@H]([C@H](O)CO)[C@H](O)[C@H](C(=O)[O-])[O]2)[O][C@H]([C@H](O)CO)[C@@H]1O.[Na+].[Na+].[Na+] (stereo partly drawn) [Sodium stibogluconate, sodium stibogluconate]
EC50 ([1]; human PBMC derived macrophages, GFP fluorescence): 194.8 ± 36.4 µg/mL
CC50 [2]: 4600 ± 1100 µg/mL
CC50 [3]: 6300 ± 2800 µg/mL

meglumine antimoniate
EC50 [4]: 20 µg/mL

C[C@@H]1[C@H](O)[C@@H](C)/C=C/C=C/C=C/C=C/C=C/C=C/C=C/[C@H](O[C@@H]2O[C@H](C)[C@@H](O)[C@H](N)[C@@H]2O)C[C@@H]2O[C@](O)(C[C@@H](O)C[C@@H](O)[C@H](O)CC[C@@H](O)C[C@@H](O)CC(=O)O[C@H]1C)C[C@H](O)[C@H]2C(=O)O [Amphotericin B, amphotericin B]
EC50 ([5]; Leishmania amazonensis, THP-1): 0.1445 ± 0.0005 µg/mL (≈ 0.156 µM)
Selective Index (SI) ([5]; THP-1 cells, ratio of EC50 and CC50): 105.2
EC50 ([1]; Leishmania amazonensis, in Homo sapiens): 0.179 ± 0.035 µg/mL (≈ 0.194 µM)
Selective Index (SI) ([1]; human PBMC derived macrophages, ratio of EC50 and CC50): 355.9
Selective Index (SI) ([1]; human PBMC derived macrophages, ratio of EC50 and CC50, listed as amphotericin B): 356
EC50 [6]: 0.074 µg/mL (≈ 0.0801 µM)
EC50 [4]: 0.078 µg/mL (≈ 0.0844 µM)
serum level [7]: above 0.2 μg/ml

CCCCCCCCCCCCCCCCOP(=O)([O-])OCC[N+](C)(C)C [Miltefosine, miltefosine]
Selective Index (SI) [5]: 1.51
Selective Index (SI) [1]: 6.13
toxicity against the macrophages [8]: significant toxicity
